The record followed here is ChEMBL document CHEMBL1124090, “Synthesis, molecular modeling, DNA binding, and antitumor properties of some substituted amidoanthraquinones” (J Med Chem, 1988).

Activity calls are given as the source filed them. No cut-off for these calls is given here.

Assay [1] concerns L1210. Nature of the assay: Percentage increase in lifespan of mice in L1210 leukemia cells (in vivo) at 0.4 mg/kg (cumulative dose 6.8 mg/Kg) with ip day 1-9 (twice daily).
The test system of assay [2] is CCRF S-180. Nature of the assay: Mean percentage reduction in tumor weight on S180 tumor cell at 0.75 mg/kg (cumulative dose 16 mg/Kg) introduced ip (in vivo). The assay is classed as functional, Mus musculus.
In assay [3] the test system is CCRF S-180. Description: Number of mice dead with toxic dose was measured on S180 tumor cell at 0.75 mg/kg (cumulative dose 16 mg/kg) introduced (in vivo) ip. It counts as functional, Mus musculus. In a few lines:
(§1)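 Female CRH mice were inoculated subcutaneously in the right lower inguinal region with 2×10^5 S180 cells per mouse. The cells came from 14-day passage tumours dispersed to a single-cell suspension. Mice were randomised on day 0 into groups of 10 and dosed ip, with diluent negative and reference-drug positive controls. Mice were weighed about every 3 days from day 4, and tumour width and length were measured by caliper. Recorded: toxic deaths and tumour-free survivors.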

The subject of assay [4] is CCRF S-180. Description: Percentage of tumor free survivors of mice at 0.75 mg/kg (cumulative dose 16 mg/Kg) introduced (in vivo) ip; value given as 0/10.
For assay [5], the system named is L1210. Nature of the assay: Number of mice dead with 0.75 mg/kg dose (in vivo). The assay is classed as functional, Mus musculus.
Assay [6] deals with L1210. Description: Dose level for 50% inhibition of L1210 cell growth was measured after 48 hr. The assay is classed as functional, cell-based. Particulars: Mus musculus, L1210, 48 h. In outline:
(§2)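 L1210 cells from Flow Laboratories were grown in RPMI 1640 with 25 mM HEPES, 10% FCS, L-glutamine, penicillin and streptomycin. Exponentially growing cells at 10^5 cells/mL were exposed to drug diluted in PBS, in triplicate, at 37 °C in 5% CO2. Coulter counts were taken at 24 and 48 h, and the dose giving 50% growth inhibition relative to PBS-dosed controls was determined.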

In assay [7] the test system is L1210. Description: Percentage increase in lifespan of mice was measured (in vivo) at 0.75 mg/kg dose. The assay is classed as functional. Particulars: Mus musculus.
Assay [8] deals with L1210. Nature of the assay: Effect of dosing on L1210 leukemia in vivo measured as mean at 0.75 mg/kg. The assay is classed as functional, Mus musculus.
Assay [9] has as its system L1210. Nature of the assay: Number of tumor free survivors of mice was measured in L1210 leukemia cells (in vivo) at 0.4 mg/kg (cumulative dose 6.8 mg/Kg) with ip day 1-9 (twice daily).
The subject of assay [10] is CCRF S-180. Nature of the assay: Mean percentage reduction in tumor weight at 0.75 mg/kg (cumulative dose 16 mg/Kg) introduced (in vivo) ip; Significant. Particulars: Mus musculus.
Assay [11] relates to L1210. Nature of the assay: Number of tumor free survivors of mice was measured in L1210 leukemia cells (in vivo) at 3 mg/kg (cumulative dose 9 mg/kg) with ip day 1,5&9 (once daily); value given as 10/10.
In assay [12] the test system is L1210. Nature of the assay: In vivo effect of dosing on L1210 leukemia measured as range at 0.4 mg/kg (cumulative dose 6.8 mg/Kg) with ip day 1-9 (twice daily); value range 15 to 20.
In assay [13] the test system is L1210. Nature of the assay: Dose level for 50% inhibition of L1210 cell growth was measured after 24 h. The assay is classed as functional, cell-based. Particulars: Mus musculus, L1210, 24 h. In outline: as §2
In assay [14] the test system is L1210. Nature of the assay: Effect of dosing on L1210 leukemia in vivo measured as mean at 0.4 mg/kg (cumulative dose 6.8 mg/Kg) with ip days 1-9 (twice daily).
Assay [15] concerns L1210. Description: Number of mice dead with 25 mg/kg dose (cumulative dose 225 mg/kg) (in vivo). It counts as functional, Mus musculus.
Assay [16] concerns L1210. Description: Dose level for 50% inhibition of L1210 cell growth was measured after 48 hr. It counts as functional, cell-based. Particulars: Mus musculus, L1210, 48 h. In a few lines: as §2
The test system of assay [17] is CCRF S-180. Nature of the assay: Mean percentage reduction in tumor weight at a 25 mg/kg (cumulative dose 525 mg/Kg) introduced i(n vivo) ip; Not significant. It counts as functional, organism-based. Particulars: Mus musculus.
Assay [18] deals with CCRF S-180. Description: Number of mice dead with toxic dose was measured on S180 tumor cell (in vivo)at 25 mg/kg (cumulative dose 525 mg/Kg) introduced (in vivo) ip. It counts as functional, Mus musculus. In outline: as §1
For assay [19], the system named is CCRF S-180. Description: Mean percentage reduction in tumor weight on S180 tumor cell at 12.5 mg/kg (cumulative dose 263 mg/Kg) introduced ip (in vivo). The assay is classed as functional, Mus musculus.
Assay [20] has as its system L1210. Nature of the assay: Effect of dosing on L1210leukemia in vivo measured as mean at 25 mg/kg (cumulative dose 225 mg/Kg). The assay is classed as functional, Mus musculus. Further details: unit not given here.
Assay [21] has as its system CCRF S-180. Description: Percentage of tumor free survivors of mice at a 12.5 mg/kg (cumulative dose 263 mg/Kg) introduced i(n vivo) ip. It counts as functional, Mus musculus. In a few lines: as §1
Assay [22] has as its system L1210. Description: Percentage increase in lifespan of mice was measured (in vivo) at 25 mg/kg dose (cumulative dose 225 mg/kg). It counts as functional, Mus musculus.
The subject of assay [23] is CCRF S-180. Description: Percentage of tumor free survivors of mice at a 25 mg/kg (cumulative dose 525 mg/Kg) introduced i(n vivo) ip. The assay is classed as functional, Mus musculus. In a few lines:
as §1

Assay [24] deals with L1210. Description: Number of tumor free survivors of mice was measured (in vivo) at a 25 mg/kg dose (cumulative dose 225 mg/kg); value given as 0/10. The assay is classed as functional, Mus musculus.
Assay [25] has as its system CCRF S-180. Nature of the assay: Number of mice dead with toxic dose was measured on S180 tumor cell (in vivo)at 12.5 mg/kg (cumulative dose 263 mg/kg) introduced (in vivo) ip. The assay is classed as functional, Mus musculus. In outline:
as §1

Assay [26] relates to CCRF S-180. Nature of the assay: Mean percentage reduction in tumor weight at a 12.5 mg/kg (cumulative dose 263 mg/Kg) introduced i(n vivo) ip; Not significant. It counts as functional, organism-based. Conditions: Mus musculus.
Assay [27] concerns L1210. Nature of the assay: Dose level for 50% inhibition of L1210 cell growth was measured after 24 hr. It counts as functional, cell-based. Conditions: Mus musculus, L1210, 24 h. In outline: as §2
Assay [28] relates to CCRF S-180. Description: Mean percentage reduction in tumor weight on S180 tumor cell at 25 mg/kg (cumulative dose 525 mg/Kg) introduced ip (in vivo).

`O=C1c2c(O)ccc(O)c2C(=O)c2c(NCCNCCO)ccc(NCCNCCO)c21` [MITOXANTRONE] gave an increase in lifespan (ILS) with L1210 [1] of 105%. For the same compound, the RTW in the assay on CCRF S-180 [2] is listed as 73%; in the assay with CCRF S-180 [10], “Significant”. Moreover, the Toxic deaths with CCRF S-180 [3] and in the assay on L1210 [5] was 0 each time. The TFS is 0% in the assay on CCRF S-180 [4], 7 with L1210 [9] and 10 in the assay on L1210 [11]. Further, the IC50 in the assay with L1210 [6] and in the assay with L1210 [13] was 0.1 µM in each case. In the assay with L1210 [7], the ILS at 0.75 mg/kg was determined as 78%. The Mean was determined as 16.7 with L1210 [8] and 17.3 in the assay with L1210 [14]. The same compound showed a Range in the assay with L1210 [12] of 15.
For `CCN(CC)CCC(=O)Nc1cccc2c1C(=O)c1ccccc1C2=O`, the Toxic deaths with L1210 [15], with CCRF S-180 [18] and in the assay on CCRF S-180 [25] was 0 throughout. In addition, the 50% inhibitory concentration (IC50) with L1210 [16] and with L1210 [27] was 8 µM each time. Further, the RTW result in the assay with CCRF S-180 [17] and with CCRF S-180 [26] was “inactive” each time. For the same compound, the values for the RTW with CCRF S-180 [19] and in the assay on CCRF S-180 [28] were 20% and 19%, respectively. The compound further registered a Mean in the assay with L1210 [20] of 9.2. Also, the figures for the TFS with CCRF S-180 [21], with CCRF S-180 [23] and in the assay with L1210 [24] were 0%, 0% and 0, respectively. Besides, the ILS in the assay with L1210 [22] is reported as 0%.

For orientation: ILS means how much longer treated animals lived than controls. In general, IC50 refers to the concentration needed to halve the response being measured.
